Test results published in ChEMBL document CHEMBL4765342, “Substituted benzothiophene and benzofuran derivatives as a novel class of bone morphogenetic Protein-2 upregulators: Synthesis, anti-osteoporosis efficacies in ovariectomized rats and a zebrafish model, and ADME properties” (Eur J Med Chem, 2020).
The source made the active and inactive calls. The rule behind the calls is not given here.

Experiments:
[1] = Solubility in PBS buffer at pH 7.4 assessed as precipitation of compound at 10000 nM; format: physicochemical; conditions: pH 7.4, 10 µM
[2] = Solubility in PBS buffer at pH 7.4 assessed as precipitation of compound at 5000 nM; format: physicochemical; conditions: pH 7.4, 5 µM
[3] = Solubility in PBS buffer at pH 7.4 assessed as precipitation of compound at 2500 nM; format: physicochemical; conditions: pH 7.4, 2.5 µM
[4] = Solubility in PBS buffer at pH 7.4 assessed as precipitation of compound at 1250 nM; format: physicochemical; conditions: pH 7.4, 1.25 µM
[5] = Solubility in PBS buffer at pH 7.4 assessed as precipitation of compound at 625 nM; format: physicochemical; conditions: pH 7.4, 0.625 µM
[6] = Solubility in PBS buffer at pH 7.4 assessed as precipitation of compound at 312.5 nM; format: physicochemical; conditions: pH 7.4, 0.3125 µM
[7] = Solubility in PBS buffer at pH 7.4 assessed as precipitation of compound at 156.25 nM; format: physicochemical; conditions: pH 7.4, 0.15625 µM
[8] = Toxicity in Kunming mouse assessed as organism death administered orally for 3 days and observed for 17 days starting from drug administration; conditions: in vivo, po, 408 h, time 17 day
[9] = Apparent permeability across apical to basolateral side in human Caco-2 cells at 10 uM incubated for 2 hrs LC-MS/MS analysis; format: ADME, cell-based; conditions: for Papp A→B at 2 h, 10 µM: Caco-2
Procedure, shortened: (§1)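 Caco-2 monolayers, apical to basolateral direction. Plates preincubated 30 min at 37 °C, then exposed to 10 µM compound for 2 h at 37 °C without shaking. Donor and receiver samples were quenched, centrifuged and measured by LC/MS/MS, in duplicate. Papp calculated from receiver concentration, area and time. Monolayer integrity checked by TEER and by Lucifer yellow leakage (30 min, 37 °C, ex 485/em 530 nm).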

[10] = Permeability across apical to basolateral side in human Caco-2 cells assessed as transepithelial electrical resistance at 10 uM incubated for 2 hrs LC-MS/MS analysis; format: ADME, cell-based; conditions: caco-2, 2 h; procedure, shortened: as §1
[11] = Permeability across apical to basolateral side in human Caco-2 cells assessed as […] yellow leakage at 10 uM incubated for 2 hrs LC-MS/MS analysis; format: ADME, cell-based; conditions: caco-2, 2 h; procedure, shortened: as §1
in vitro [12] = conditions: human
in vitro [13] = conditions: human; remark: listed apart in the source
Rattus norvegicus [14] = experiment: Antiosteoporotic activity in Sprague-Dawley rat model of OVX-induced bone loss assessed as increase in number of trabeculae at 30 mg/kg, ig administered for 3 months with 1 day break after 6 consecutive days administration; format: functional, organism-based
Procedure, shortened: (§2)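 Female SD rats given bilateral ovariectomy (sham: fat tissue removed instead), adapted 1 week beforehand; dosing began on postoperative day 10, n = 10 per group. Test drugs as 3 mg/mL suspension by gavage; raloxifene hydrochloride at 0.5 mg/mL. Controls got water. Tetracycline 30 mg/kg ip 16 and 3 days before euthanasia. Tibia stained sections give trabecular morphology and TBV%. BMD of L4-6 measured by densitometry under pentobarbital 45 mg/kg anaesthesia. Reported as mean ± SD.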

Rattus norvegicus [15] = experiment: Antiosteoporotic activity in Sprague-Dawley rat model of OVX-induced bone loss assessed as increase in thickness of trabeculae at 30 mg/kg, ig administered for 3 months with 1 day break after 6 consecutive days administration; format: functional, organism-based; procedure, shortened: as §2
Rattus norvegicus [16] = experiment: Antiosteoporotic activity in Sprague-Dawley rat model of OVX-induced bone loss assessed as narrowed gap between trabeculae at 30 mg/kg, ig administered for 3 months with 1 day break after 6 consecutive days administration; format: functional, organism-based; procedure, shortened: as §2
Rattus norvegicus [17] = experiment: Antiosteoporotic activity in Sprague-Dawley rat model of OVX-induced bone loss assessed as increase in trabecular bone volume at 30 mg/kg, ig administered for 3 months with 1 day break after 6 consecutive days administration; format: functional, organism-based; procedure, shortened: as §2
Rattus norvegicus [18] = experiment: Antiosteoporotic activity in Sprague-Dawley rat model of OVX-induced bone loss assessed as increase in trabecular bone mineral density at 30 mg/kg, ig administered for 3 months with 1 day break after 6 consecutive days administration; format: functional, organism-based; procedure, shortened: as §2

Row | Compound | solubility [1] | solubility [2] | solubility [3] | solubility [4] | solubility [5] | solubility [6] | solubility [7] | also measured
1 | COc1ccc2cc(C(=O)OCCCN(C)C)sc2c1 [listing 1 of 2 here] | Insoluble | Insoluble | Insoluble | Insoluble | Soluble | Soluble | Soluble | 
2 | COc1ccc2cc(C(=O)OCCCN(C)C)sc2c1.CS(=O)(=O)O |  |  |  |  |  |  |  | LD50 [8]: > 500 mg/kg/day
3 | O=C(OCCN1CCOCC1)c1cc2cc3c(cc2s1)OCO3 [listing 1 of 2 here] | Insoluble | Insoluble | Insoluble | Soluble | Soluble | Soluble | Soluble | 
4 | COCCc1ccc(OCC(O)CNC(C)C)cc1 (stereo unspecified) [METOPROLOL] |  |  |  |  |  |  |  | Papp A→B at 2 h, 10 µM [9]: 32.6 ×10⁻⁶ cm/s; Activity [10]: 326 Ω·cm²; Activity [11]: 0.154%; half-life at 0.5 h, 100 µM (in vitro [12]; microsomes): 159 min; microsomal CLint at 0.5 h, 100 µM (in vitro [13]; liver microsomes): 4.35 µL/min/mg
5 | CCOc1ccc(NC(C)=O)cc1 [PHENACETIN] |  |  |  |  |  |  |  | half-life at 0.5 h, 100 µM (in vitro [12]; microsomes): 26.5 min; microsomal CLint at 0.5 h, 100 µM (in vitro [13]; liver microsomes): 26.2 µL/min/mg
6 | COc1ccc2cc(C(=O)NCCN(C)C)oc2c1 | Insoluble | Insoluble | Soluble | Soluble | Soluble | Soluble | Soluble | 
7 | CN/C(=N/CCSCc1nc[nH]c1C)NC#N [CIMETIDINE] |  |  |  |  |  |  |  | Papp A→B at 2 h, 10 µM [9]: 0.679 ×10⁻⁶ cm/s; Activity [10]: 318 Ω·cm²; Activity [11]: 0.134%
8 | CC[C@H]1OC(=O)[C@H](C)[C@@H](O[C@H]2C[C@@](C)(OC)[C@@H](O)[C@H](C)O2)[C@H](C)[C@@H](O[C@@H]2O[C@H](C)C[C@H](N(C)C)[C@H]2O)[C@](C)(O)C[C@@H](C)C(=O)[C@H](C)[C@@H](O)[C@]1(C)O [ERYTHROMYCIN] |  |  |  |  |  |  |  | Papp ([9]; caco-2, 2 h, 10 µM): 0.0324 10^-6 cm/s; Activity [10]: 396 Ω·cm²; Activity [11]: 0.137%
9 | CS(=O)(=O)O.O=C(OCCN1CCOCC1)c1cc2cc3c(cc2s1)OCO3 |  |  |  |  |  |  |  | LD50 [8]: > 500 mg/kg/day
10 | O=C(O)Cc1ccccc1Nc1c(Cl)cccc1Cl [DICLOFENAC] |  |  |  |  |  |  |  | microsomal CLint at 0.5 h, 100 µM (in vitro [13]; microsomes): 197 µL/min/mg
11 | CC(=O)c1cc2ccccc2s1 |  |  |  |  |  |  |  | Activity (Rattus norvegicus [14]): Active; Activity (Rattus norvegicus [15]): Active; Activity (Rattus norvegicus [16]): Active; Activity (Rattus norvegicus [17]): Active; Activity (Rattus norvegicus [18]): Active; Papp A→B at 2 h, 10 µM [9]: 22.1 ×10⁻⁶ cm/s; Activity [10]: 351 Ω·cm²; Activity [11]: 0.179%; half-life at 0.5 h, 100 µM (in vitro [12]; liver microsomes): 1.25 min; microsomal CLint at 0.5 h, 100 µM (in vitro [13]; liver microsomes): > 300 µL/min/mg
12 | COc1ccc2cc(C(=O)OCCN(C)C)oc2c1.CS(=O)(=O)O |  |  |  |  |  |  |  | LD50 [8]: > 500 mg/kg/day
13 | COc1ccc2cc(C(=O)OCCP(=O)(O)O)oc2c1 [listing 1 of 2 here] | Soluble | Soluble | Soluble | Soluble | Soluble | Soluble | Soluble | 
14 | CN(C)CCCOc1nn(Cc2ccccc2)c2ccccc12 [BENZYDAMINE] |  |  |  |  |  |  |  | half-life at 0.5 h, 100 µM (in vitro [12]; microsomes): 43.1 min; microsomal CLint at 0.5 h, 100 µM (in vitro [13]; microsomes): 16.1 µL/min/mg
15 | COc1ccc2cc(C(=O)OCCN(C)C)oc2c1 [listing 1 of 2 here] | Insoluble | Soluble | Soluble | Soluble | Soluble | Soluble | Soluble | 
16 | COc1ccc2cc(C(=O)OCCN(C)C)oc2c1 [listing 2 of 2 here] |  |  |  |  |  |  |  | Activity (Rattus norvegicus [14]): Active; Activity (Rattus norvegicus [15]): Active; Activity (Rattus norvegicus [16]): Active; Activity (Rattus norvegicus [17]): Active; Activity (Rattus norvegicus [18]): Active
17 | COc1ccc2cc(C(=O)OCCP(=O)(O)O)oc2c1 [listing 2 of 2 here] |  |  |  |  |  |  |  | Activity (Rattus norvegicus [17]): Active; Activity (Rattus norvegicus [18]): Active
18 | O=C(OCCN1CCOCC1)c1cc2cc3c(cc2s1)OCO3 [listing 2 of 2 here] |  |  |  |  |  |  |  | Activity (Rattus norvegicus [17]): Active; Activity (Rattus norvegicus [18]): Active
19 | COc1ccc2cc(C(=O)OCCP(=O)([O-])[O-])oc2c1.[Na+].[Na+] |  |  |  |  |  |  |  | LD50 [8]: > 500 mg/kg/day
20 | COc1ccc2cc(C(=O)OCCCN(C)C)sc2c1 [listing 2 of 2 here] |  |  |  |  |  |  |  | Activity (Rattus norvegicus [17]): Active; Activity (Rattus norvegicus [18]): Active

Now from value to compound, other results behind:

Row | solubility [1] | solubility [2] | solubility [3] | solubility [4] | solubility [5] | solubility [6] | solubility [7] | Compound | also measured
21 | Insoluble | Soluble | Soluble | Soluble | Soluble | Soluble | Soluble | COc1ccc2cc(C(=O)OCP(=O)(O)O)oc2c1 | 
22 | Insoluble | Insoluble | Insoluble | Insoluble | Insoluble | Soluble | Soluble | CCCCOC(=O)c1cc2ccc(OC)cc2s1 | 
23 | Insoluble | Insoluble | Soluble | Soluble | Soluble | Soluble | Soluble | COc1ccc2cc(C(=O)N(C)CCN(C)C)oc2c1 | 
24 | Insoluble | Insoluble | Insoluble | Insoluble | Soluble | Soluble | Soluble | CN(C)CCNC(=O)c1cc2cc3c(cc2s1)OCO3 | 
25 | Insoluble | Insoluble | Insoluble | Insoluble | Insoluble | Insoluble | Insoluble | CCOC(=O)c1cc2ccc(OC)cc2s1 | 
26 | Insoluble | Insoluble | Insoluble | Soluble | Soluble | Soluble | Soluble | CN(C)CCOC(=O)c1cc2cc3c(cc2s1)OCO3 | 
27 | Insoluble | Insoluble | Insoluble | Insoluble | Soluble | Soluble | Soluble | CN(C)CCCOC(=O)c1cc2cc3c(cc2s1)OCO3 | 
28 | Insoluble | Soluble | Soluble | Soluble | Soluble | Soluble | Soluble | COc1ccc2cc(C(=O)OCCN3CCOCC3)oc2c1 | 
29 | Insoluble | Insoluble | Insoluble | Insoluble | Insoluble | Insoluble | Soluble | CCOC(=O)c1cc2cc3c(cc2s1)OCO3 | 
30 | Insoluble | Soluble | Soluble | Soluble | Soluble | Soluble | Soluble | COc1ccc2cc(C(=O)OCCCN(C)C)oc2c1 | 
